Source: ChEMBL document CHEMBL4052597, “Symmetrically Substituted Xanthone Amphiphiles Combat Gram-Positive Bacterial Resistance with Enhanced Membrane Selectivity” (J Med Chem, 2017)
Values after ≈ are worked out from the molar mass of the structure shown. Active and inactive are the calls of the source. The calls are words filed in the database; no cut-off is given here.

Assays:
Lipid bilayer [1] = experiment: Induction of membrane damage in DOPE/DOPG large unilamellar vesicles assessed as calcein leakage at compound to lipid ratio of 1:16 after 1 hr by fluorescence assay relative to control
How it was run: (§1)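 100 nm calcein-loaded LUVs made by film hydration; lipid content set by total phosphorus assay. DOPC/cholesterol (3:1, w/w) mimics mammalian and DOPE/DOPG (3:1, w/w) bacterial membranes. Compound in DMF added at lipid-to-compound ratio 16 (6.25 µM compound), final DMF limited to 0.5%. Fluorescence monitored at ex 490/em 520 nm for 1 hour; replicated.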

Staphylococcus aureus [2] = experiment: Antibacterial activity against Staphylococcus aureus DM 4001R after 24 hrs by two fold dilution assay; type: functional
How it was run: (§2)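 CLSI broth macrodilution in cation-adjusted Mueller-Hinton broth. Compounds were dissolved in DMF and diluted in PBS to a 1000 µg/mL stock, then serially 2-fold diluted in CA-MHB. The inoculum came from colonies on 18-20 h TSA plates (direct colony suspension), adjusted to ~5×10^5 CFU/mL. Incubation was 24 h at 35 °C. MIC is the lowest concentration with no visible growth versus control. Biological replicates.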

Staphylococcus aureus [3] = experiment: Antibacterial activity against methicillin-resistant Staphylococcus aureus DM 21455 after 24 hrs by two fold dilution assay; type: functional; conditions: DM 21455, 24 h; how it was run: as §2
Staphylococcus aureus [4] = experiment: Disruption of membrane in Staphylococcus aureus isolate DM4001R assessed as […] in ATP leakage at 200 ug/ml after 1 hr by ATP bioluminescent assay relative to control; type: functional; parameters: scale not given: the % may be the effect or the level left
How it was run: (§3)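 S. aureus DM4001 grown to exponential phase, washed three times in 20 mM PBS (pH 7), resuspended to OD600 0.2. Compound added, suspensions held 1 hour at 37 °C, then centrifuged. Supernatant mixed with luciferase/luciferin enzyme mix; extracellular ATP quantified by luminescence. Replicated.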

Staphylococcus aureus [5] = experiment: Antibacterial activity against methicillin-resistant Staphylococcus aureus DM 9808R after 24 hrs by two fold dilution assay; type: functional; how it was run: as §2
Staphylococcus aureus [6] = experiment: Disruption of cytoplasmic membrane in Staphylococcus aureus isolate DM4001R at 100 ug/ml after 3000 secs by SYTOX green dye based fluorescence assay; type: functional
How it was run: (§4)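 Clinical S. aureus isolate DM4001R incubated with SYTOX Green plus compound; membrane permeabilization read as increased fluorescence intensity. Measurements replicated.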

Bacillus cereus = experiment: Antibacterial activity against Bacillus cereus ATCC 11778 after 24 hrs by two fold dilution assay; type: functional; conditions: ATCC 11778, 24 h
How it was run: (§5)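 Broth macro-dilution per CLSI in cation-adjusted Mueller-Hinton broth; compounds dissolved in DMF, diluted in PBS to 1000 µg/mL stock, then serial 2-fold dilutions in CA-MHB in tubes. Inoculum from 18-20 h TSA colonies (direct colony suspension), adjusted to about 5× 10^5 CFU/mL. MIC read after 24 h at 35 °C as lowest concentration with no visible growth; biological replicates.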

Lipid bilayer [7] = experiment: Induction of membrane damage in DOPC/cholesterol large unilamellar vesicles assessed as calcein leakage at compound to lipid ratio of 1:16 after 1 hr by fluorescence assay relative to control; how it was run: as §1
Staphylococcus aureus [8] = experiment: Antibacterial activity against methicillin-sensitive Staphylococcus aureus DM4400R after 24 hrs by two fold dilution assay; type: functional; how it was run: as §2
Staphylococcus aureus [9] = experiment: Disruption of cytoplasmic membrane in Staphylococcus aureus isolate DM4001R at 2 times MIC after 3000 secs by SYTOX green dye based fluorescence assay; type: functional; how it was run: as §4
Staphylococcus aureus [10] = experiment: Antibacterial activity against methicillin-resistant Staphylococcus aureus DB68004 after 24 hrs by two fold dilution assay; type: functional; conditions: DB68004, 24 h; how it was run: as §2
Enterococcus faecium [11] = experiment: Antibacterial activity against vancomycin A-resistant Enterococcus faecium VRE 1006 after 24 hrs by two fold dilution assay; type: functional; conditions: VRE 1006, 24 h; how it was run: as §2
Staphylococcus aureus [12] = experiment: Bactericidal activity against methicillin-resistant Staphylococcus aureus DM21455 assessed as log reduction in bacterial load at 4 times MIC after 10 mins by time kill assay; type: functional
How it was run: (§6)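 MRSA DM21455 was taken from colonies on 18-22 h TSA plates and diluted to 10^5~10^6 CFU/mL in PBS. Cells were exposed to 0.5×, 1×, 2× and 4× MIC at 35 °C, with a PBS control. Samples were taken at 10 min, 30 min, 1, 2, 4 and 8 h, 10-fold diluted in PBS and plated on MHA. Colonies were counted after 24-48 h at 35 °C. Replicated.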

Staphylococcus aureus [13] = experiment: Antibacterial activity against Staphylococcus aureus ATCC 29213 at 0.5 times MIC after 30 serial passages; type: functional
How it was run: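 Serial-passage resistance selection in S. aureus ATCC29213. MIC was determined by CA-MHB broth macrodilution (2-fold dilutions, ~5×10^5 CFU/mL, 35 °C). Cells grown at 0.5× MIC were recovered and used to prepare the inoculum for the next MIC assay, with MIC change read after each 24 h/35 °C round. This was repeated for 17 passages, or 30 passages for one compound. Replicated.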

Staphylococcus aureus [14] = experiment: Antibacterial activity against methicillin-resistant Staphylococcus aureus DB57964 after 24 hrs by two fold dilution assay; type: functional; conditions: DB57964, 24 h; how it was run: as §2
Staphylococcus aureus [15] = experiment: Antibacterial activity against methicillin-sensitive Staphylococcus aureus ATCC 6538 after 24 hrs by two fold dilution assay; type: functional; conditions: ATCC 6538, 24 h; how it was run: as §2
[16] = Cytotoxicity against human corneal fibroblasts assessed as reduction in cell viability at 100 uM after 4 hrs by CytoTox-ONE reagent-based LDH assay; conditions: corneal fibroblast
How it was run: (§7)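 Human corneal fibroblasts exposed to compound; cytotoxicity taken from LDH leakage, with cells treated with 1% triton X-100 as positive control. Measurements replicated.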

Staphylococcus aureus [17] = experiment: Antibacterial activity against methicillin-resistant Staphylococcus aureus ATCC BAA-38 after 24 hrs by two fold dilution assay; type: functional; conditions: ATCC BAA-38, 24 h; how it was run: as §2
Staphylococcus aureus [18] = experiment: Antibacterial activity against methicillin-resistant Staphylococcus aureus ATCC 43300 after 24 hrs by two fold dilution assay; type: functional; conditions: ATCC 43300, 24 h; how it was run: as §2
Staphylococcus aureus [19] = experiment: Antibacterial activity against methicillin-sensitive Staphylococcus aureus DM4583R after 24 hrs by two fold dilution assay; type: functional; how it was run: as §2
Staphylococcus aureus [20] = experiment: Disruption of membrane in Staphylococcus aureus isolate DM4001R assessed as increase in ATP leakage at 4 times MIC after 1 hr by ATP bioluminescent assay relative to control; type: functional; how it was run: as §3
Staphylococcus aureus [21] = experiment: Antibacterial activity against methicillin-resistant Staphylococcus aureus ATCC 700699 after 24 hrs by two fold dilution assay; type: functional; conditions: Mu50, 24 h; how it was run: as §2
Enterococcus faecium [22] = experiment: Antibacterial activity against vancomycin A-resistant Enterococcus faecium VRE 1008 after 24 hrs by two fold dilution assay; type: functional; conditions: VRE 1008, 24 h; how it was run: as §2
Staphylococcus aureus [23] = experiment: Antibacterial activity against methicillin-sensitive Staphylococcus aureus ATCC 29213 after 24 hrs by two fold dilution assay; type: functional; conditions: ATCC 29213, 24 h; how it was run: as §2
Staphylococcus aureus [24] = experiment: Antibacterial activity against methicillin-sensitive Staphylococcus aureus DM4299 after 24 hrs by two fold dilution assay; type: functional; conditions: DM4299, 24 h; how it was run: as §2
[25] = Cytotoxicity against human corneal fibroblasts assessed as reduction in cell viability up to 250 uM after 4 hrs by CytoTox-ONE reagent-based LDH assay relative to control; conditions: corneal fibroblast; how it was run: as §7
Staphylococcus aureus [26] = experiment: Bactericidal activity against methicillin-resistant Staphylococcus aureus DM21455 assessed as log reduction in bacterial load at 2 times MIC after 30 mins by time kill assay; type: functional; how it was run: as §6
Enterococcus faecium [27] = experiment: Antibacterial activity against vancomycin A-resistant Enterococcus faecium VRE 1007 after 24 hrs by two fold dilution assay; type: functional; conditions: VRE 1007, 24 h; how it was run: as §2
Staphylococcus aureus [28] = experiment: Antibacterial activity against methicillin-sensitive Staphylococcus aureus ATCC 29737 after 24 hrs by two fold dilution assay; type: functional; conditions: ATCC 29737, 24 h; how it was run: as §2
Enterococcus faecalis = experiment: Antibacterial activity against Enterococcus faecalis ATCC 29212 after 24 hrs by two fold dilution assay; type: functional; conditions: ATCC 29212, 24 h; how it was run: as §5
Enterococcus hirae = experiment: Antibacterial activity against Enterococcus hirae ATCC 9790 after 24 hrs by two fold dilution assay; type: functional; conditions: ATCC 9790, 24 h; how it was run: as §5
Staphylococcus aureus [29] = experiment: Antibacterial activity against methicillin-resistant Staphylococcus aureus DB6506 after 24 hrs by two fold dilution assay; type: functional; conditions: DB6506, 24 h; how it was run: as §2
[30] = Solubility of the compound in water; type: physicochemical; conditions: buffer

Q: Which Activity (Lipid bilayer [1]) does the source give for `O=c1c2c(O)cc(O)cc2oc2cc(O)cc(O)c12` here?
A: 11.7%

Q: And the MIC (Staphylococcus aureus [2])?
A: > 50 µg/mL

Q: And the MIC (Staphylococcus aureus [3])?
A: > 50 µg/mL

Q: What about the Activity (Staphylococcus aureus [4]) of the same molecule?
A: 6.9%

Q: What about the MIC (Staphylococcus aureus [5]) of the same molecule?
A: > 50 µg/mL

Q: What about the Activity (Staphylococcus aureus [6]) of the same molecule?
A: inactive

Q: What about the MIC (Bacillus cereus) of the same molecule?
A: > 50 µg/mL

Q: What about the Activity (Lipid bilayer [7]) of the same molecule?
A: < 20%

Q: With `COC(=O)[C@H](CCCNC(=N)N)NC(=O)[C@H](CCCNC(=N)N)NC(=O)COc1cc(OCC=C(C)C)cc2oc3cc(OCC=C(C)C)cc(OCC(=O)N[C@@H](CCCNC(=N)N)C(=O)N[C@@H](CCCNC(=N)N)C(=O)OC)c3c(=O)c12` as the molecule, how does the MIC (Staphylococcus aureus [8]) read?
A: 3.13 µg/mL (≈ 2.69 µM)

Q: And the Activity (Staphylococcus aureus [9])?
A: Active

Q: And the MIC (Staphylococcus aureus [10])?
A: 1.56 µg/mL (≈ 1.34 µM)

Q: And the Activity (Lipid bilayer [1])?
A: 63.3%

Q: And the MIC (Staphylococcus aureus [2])?
A: 1.56 µg/mL (≈ 1.34 µM)

Q: What about the MIC (Staphylococcus aureus [3]) of the same molecule?
A: 3.13 µg/mL (≈ 2.69 µM)

Q: And the MIC (Enterococcus faecium [11])?
A: 1.56 µg/mL (≈ 1.34 µM)

Q: What about the “log(activity)” value (Staphylococcus aureus [12]) of the same molecule?
A: 3

Q: What about the Activity (Staphylococcus aureus [13]) of the same molecule?
A: Active

Q: What about the MIC (Staphylococcus aureus [14]) of the same molecule?
A: 1.56 µg/mL (≈ 1.34 µM)

Q: What about the MIC (Staphylococcus aureus [15]) of the same molecule?
A: 1.56 µg/mL (≈ 1.34 µM)

Q: And the Activity [16]?
A: Non-Toxic

Q: What about the MIC (Staphylococcus aureus [17]) of the same molecule?
A: 3.13 µg/mL (≈ 2.69 µM)

Q: And the MIC (Staphylococcus aureus [5])?
A: 3.13 µg/mL (≈ 2.69 µM)

Q: What about the MIC (Staphylococcus aureus [18]) of the same molecule?
A: 1.56 µg/mL (≈ 1.34 µM)

Q: What about the MIC (Staphylococcus aureus [19]) of the same molecule?
A: 3.13 µg/mL (≈ 2.69 µM)

Q: What about the Activity (Staphylococcus aureus [20]) of the same molecule?
A: 66.4%

Q: And the MIC (Staphylococcus aureus [21])?
A: 1.56 µg/mL (≈ 1.34 µM)

Q: What about the MIC (Enterococcus faecium [22]) of the same molecule?
A: 3.13 µg/mL (≈ 2.69 µM)

Q: What about the MIC (Staphylococcus aureus [23]) of the same molecule?
A: 3.13 µg/mL (≈ 2.69 µM)

Q: And the MIC (Staphylococcus aureus [24])?
A: 1.56 µg/mL (≈ 1.34 µM)

Q: What about the Activity [25] of the same molecule?
A: 27.4%

Q: What about the “log(activity)” value (Staphylococcus aureus [26]) of the same molecule?
A: 3

Q: And the MIC (Enterococcus faecium [27])?
A: 1.56 µg/mL (≈ 1.34 µM)

Q: What about the MIC (Staphylococcus aureus [28]) of the same molecule?
A: 1.56 µg/mL (≈ 1.34 µM)

Q: And the MIC (Enterococcus faecalis)?
A: 6.25 µg/mL (≈ 5.36 µM)

Q: And the MIC (Bacillus cereus)?
A: 3.13 µg/mL (≈ 2.69 µM)

Q: What about the MIC (Enterococcus hirae) of the same molecule?
A: 6.25 µg/mL (≈ 5.36 µM)

Q: What about the Activity (Lipid bilayer [7]) of the same molecule?
A: < 20%

Q: What about the MIC (Staphylococcus aureus [29]) of the same molecule?
A: 1.56 µg/mL (≈ 1.34 µM)

Q: What about the solubility [30] of the same molecule?
A: Soluble
